# procasp7 counter – counter-screen: procaspase-7 (human) activation. P55210. recombinant procaspase-7, Ac-DEVD-pNA absorbance 405 nm; D23A/D198A/D206A triple mutant, cannot self-cleave; scale: DMSO 0, 5 µM enzyme 100. activation, % at 8.5 µM. 330,000 tested, 0.093% active. AID 463210;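 active = percent activation above the screen-wide mean plus 3 SD, cut at about 25% in these data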
# Target sequence (P55210 whole entry D23A/D198A/D206A): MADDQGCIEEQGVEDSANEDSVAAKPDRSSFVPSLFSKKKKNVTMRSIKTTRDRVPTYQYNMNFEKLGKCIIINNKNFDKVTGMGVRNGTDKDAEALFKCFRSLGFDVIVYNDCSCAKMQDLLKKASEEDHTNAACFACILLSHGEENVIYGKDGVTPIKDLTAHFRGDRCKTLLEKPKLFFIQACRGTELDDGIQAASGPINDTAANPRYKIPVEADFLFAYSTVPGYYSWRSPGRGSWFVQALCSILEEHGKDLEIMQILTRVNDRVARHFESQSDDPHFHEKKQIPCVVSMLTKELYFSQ
#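 System: Procaspase-7 triple mutant (PC-7 D3A); measure: % activation from two-timepoint absorbance difference, scaled to controls; times: 1 h compound preincubation, 2 h substrate cleavage, 25 °C; also added: Ac-DEVD-pNA substrate, 400 µM as added; measured by: Epi-absorbance of released pNA at 405 nm, two timepoints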
# proCasp3 act – activators of human procaspase-3; P42574; recombinant procaspase-3 D3A, Ac-DEVD-pNA absorbance 405 nm; activation, % at 8.5 µM; 330,000 tested, 0.11% active; AID 463141;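 active = activation above the mean of all tested compounds plus 3 SD, cut at about 21% in these data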
# Target sequence (P42574 whole entry D9A/D28A/D175A): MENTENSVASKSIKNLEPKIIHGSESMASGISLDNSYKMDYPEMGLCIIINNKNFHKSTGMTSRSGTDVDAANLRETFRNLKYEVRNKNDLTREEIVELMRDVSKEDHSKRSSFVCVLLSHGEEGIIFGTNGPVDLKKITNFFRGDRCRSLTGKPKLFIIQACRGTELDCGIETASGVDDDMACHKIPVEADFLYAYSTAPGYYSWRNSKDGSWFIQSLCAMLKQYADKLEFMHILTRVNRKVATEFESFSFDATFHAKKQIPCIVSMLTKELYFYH
#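 material = Procaspase-3 D3A mutant | probe or stimulus = Ac-DEVD-pNA | compound = single dose, 8.5 µM nominal compound, 0.8% DMSO | timing = 1 h preincubation, 2 h reaction | measured by = 405 nm absorbance of p-nitroaniline, reads at 0 and 120 min | benchmarks = DMSO-only low control, 5 µM PC-3 D3A high control | repeats = singlicate, each compound tested once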
# NR3A LBD binder – modulates the human NR3A ligand-binding domain; Tm shift relative to glycine control, % at 25 µM; 340,000 tested, 2.5% active; NR3A LBD differential scanning fluorimetry, Tm shift; 0% = protein alone, 100% = glycine-bound protein;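 active = melting temperature shift of at least 10% of the positive control shift, at one fixed dose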
# aDG glyco up – increases alpha dystroglycan glycosylation; Pro5-aDG cells, alpha-DG glycosylation AlphaScreen (IIH6); 0% Pro5, 100% B10-LARGE cell signal; activation, % at 10 µM; 360,000 tested, 0.22% active; AID 624168;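 active = activation of at least 8% versus controls, or a plate z-score of at least 8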;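 note: Pro5 are CHO cells carrying HIG-tagged alpha-DG that lacks glycosylation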
# MPTP block – permeability transition pore inhibition; isolated mouse mitochondria, Ca2+ swelling absorbance, 30 min; inhibition, % at 10 µM; 360,000 tested, 1.4% active;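 active = inhibition of 50% or more, scaled per plate between neutral and stimulator controls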
# MPTP counter – Rhodamine 123 counter-screen of mitochondrial pore hits | shares compounds with MPTP block | isolated mitochondria, membrane potential, Rhodamine 123 fluorescence | 5,000 tested, 78% active | inhibition, % at 10 µM; in the data active = inhibition above about 22%
# MPTP abs DR – MPTP inhibition, dose response swelling confirmation; shares compounds with MPTP block; isolated mitochondria swelling, absorbance; IC50, µM; 780 tested, 58% active; in the data active = IC50 below about 20 µM
# MPTP cs DR – counter-screen for mitochondrial permeability transition pore inhibitors, dose response; shares compounds with MPTP block; 780 tested, 49% active; AID 651564; IC50, µM; isolated mitochondria counterscreen, fluorescence read-out; in the data active = IC50 below about 80 µM
# A number is an active result; i = inactive; nt = not tested or not shown. Only some compounds are listed: those with a hit (about 3.7% of all), similar ones and a draw of the others.
SMILES,procasp7 counter,proCasp3 act,NR3A LBD binder,aDG glyco up,MPTP block,MPTP counter,others
O=C(c1cccs1)N1C[C@H](O)[C@@H](n2cc(C3CC3)nn2)C[C@@H]1c1ccccc1,nt,nt,nt,i,i,nt,
CN1C(=CC=C2C=C(I)C(=O)C(I)=C2)C(C)(C)c2ccccc21,nt,nt,i,i,67,i,
Cc1[nH]c2ccccc2c1C(=O)CSc1nc2ncc(Cl)cc2[nH]1,i,i,i,i,i,nt,
CC(C)CC(=O)NC(NC(=S)Nc1ccccc1)C(Cl)(Cl)Cl (configuration not stated),i,i,i,i,i,nt,
CC(=O)CCS(=O)(=O)c1ccc(Oc2ccc(S(=O)(=O)CCC(C)=O)cc2)cc1,i,i,i,i,58.1,i,MPTP abs DR=i;MPTP cs DR=58.6
CCc1ccc(OCC(=O)NC(NC(=S)Nc2ccccc2)C(Cl)(Cl)Cl)cc1 (configuration not stated),i,i,23.0,i,80.2,87.8,
COc1ccc(Cl)cc1NC(=O)CN1C(=O)NC(Cc2c[nH]c3ccccc23)C1=O (configuration not stated),i,i,i,i,i,nt,
Cc1ccc(NC(=O)c2ccc(C)cc2)cc1,i,i,i,i,i,nt,
N#Cc1c(CSCC(=O)O)cc(=O)n2c1[nH]c1ccccc12,i,i,i,i,i,nt,
COc1cc(C)ccc1OCCCCOc1ccccc1C(C)=O,i,i,i,i,95.3,84.8,
CCCC1C(C#N)=C(N)Oc2cc(C)n(C)c(=O)c21 (configuration not stated),i,i,i,i,i,nt,
OC(COc1ccc(CNCCc2ccc(C(F)(F)F)cc2)cc1)CN1CCCCC1 (configuration not stated),i,i,i,i,67,i,
COc1cc(CNCCCN2CCOCC2)cc(Br)c1OCc1ccc(Cl)cc1,i,i,i,i,74.0,i,
O=S(=O)(Nc1nc2ccccc2s1)c1ccc(Cl)s1,i,i,i,i,78.2,79.7,
Cc1ccc(NC(=O)CN(c2ccc(Cl)cc2)S(=O)(=O)c2cc([N+](=O)[O-])ccc2Cl)cc1,i,i,i,i,i,nt,
COc1cccc(-c2cccc3c2NC(=O)C3(C)Cc2ccccc2F)c1 (configuration not stated),nt,nt,nt,i,i,nt,
Cc1cccc(NC(=O)CCc2ccc(N3C(N)=NC(N)=NC3(C)C)cc2)c1,nt,nt,nt,i,i,nt,
CCCCn1c(SCC(=O)NC2CC2)nc2cc(C(=O)OC)ccc2c1=O,nt,nt,nt,i,i,nt,
COc1ccc([N+](=O)[O-])cc1NC(=O)CSc1ccc2ccccc2c1,i,i,i,i,61.8,31.2,
CCNC(=O)C1(C)CCN(Cc2ccc(-c3ccccc3)cc2)C1 (configuration not stated),nt,nt,nt,i,i,nt,
CON(C)C(=O)CC(CNC(=O)OC(C)(C)C)c1ccc(Cl)cc1 (configuration not stated),i,i,i,i,i,nt,
COc1ccc(NC(=O)CCC(=O)c2cc(C)sc2C)cc1,nt,nt,i,i,i,nt,
CCCc1nc(SC2CCCC2)c2c(=O)n(C)c(=O)n(C)c2n1,i,i,i,i,71.8,i,MPTP abs DR=i;MPTP cs DR=70.1
Cc1ccc(NC(=S)Nc2nc(CC(=O)Nc3ccccc3)cs2)cc1,i,i,17,i,78,84,
O=C(Nc1ccccc1)Nc1ccc(Cl)c(S(=O)(=O)N2CCOCC2)c1,i,i,i,i,62,86,
SMILES,procasp7 counter,proCasp3 act,NR3A LBD binder,aDG glyco up,MPTP block,MPTP counter,others
COc1ccc(-c2c[n+]3c4n2CCCCC4=C(c2ccc(Br)cc2)C3)cc1,i,i,i,i,56.0,68.4,
Cc1cc(C)n(-c2nc(-c3ccc(Cl)c(Cl)c3)cs2)n1,i,i,i,i,60,i,MPTP abs DR=i;MPTP cs DR=i
CN=C1c2c(-c3ccccc3)c3cc(OC)ccc3n2CCN1C,i,i,i,i,67.9,i,MPTP abs DR=10.1;MPTP cs DR=i
COc1ccc(C#Cc2ccc3c(=O)c4ccccc4n(C)c3c2)cc1,i,i,i,nt,nt,nt,
O=C1C(Cl)=C(Nc2ccccc2O)C(=O)N1CCc1ccccc1,i,i,i,i,61,60,
CCn1c(SCCN2CCCCC2)nc2c1c(=O)n(C)c(=O)n2C,nt,nt,i,i,i,nt,
S=C(NNc1ccnc2cc(Cl)ccc12)Nc1ccc(Cl)cc1Cl,i,i,14.5,i,100.9,72.9,
CC(C)n1nnc(-c2ccc(OCc3ccccc3F)cc2)n1,i,i,i,i,i,nt,
O=C(Nc1ccc(Cl)cc1)Nc1ccc(N2CCOCC2)cc1,i,i,11,i,69,57,
O=C(Nc1ccc(Oc2ccccc2)cc1)c1cnc2n(c1=O)CCS2,i,i,i,i,92.2,61.4,
CCOc1ccccc1Nc1nnc(SCC(=O)N(C)C2CCS(=O)(=O)C2)s1 (configuration not stated),i,i,i,i,i,nt,
Cc1cn([C@H]2C[C@H](O)[C@@H](/C=C/C(=O)N3CCN(Cc4ccc(F)cc4)CC3)O2)c(=O)[nH]c1=O,nt,nt,nt,i,i,nt,
O=C(NCC1CCCN(Cc2ccc3nonc3c2)C1)c1ccc(F)cc1 (configuration not stated),i,i,i,i,i,nt,
COc1ccc(N2C(=O)c3ccccc3NC(=O)C2C(=O)NCc2ccco2)cc1 (configuration not stated),nt,nt,nt,i,i,nt,
CC(C)(C)S(=O)(=O)/C(C#N)=N/Nc1ccc(Cl)cc1,i,i,i,i,92,87,
CN(C)C(=O)CCc1ccc2c3c([nH]c2c1)[C@]1(CCc2ccccc2)[C@@H](C(=O)N2CCCCC2)C[C@H](CC(=O)NC(C)(C)C)C(=O)N1CC3,i,i,i,i,i,nt,
Oc1ccccc1C1=NN(c2ccccc2)C(c2ccc(F)cc2)C1 (configuration not stated),nt,nt,i,i,i,nt,
CCCC[C@@H]1CNCCN1CCc1cccc2ccccc12,i,i,i,i,65.4,i,MPTP abs DR=12.3;MPTP cs DR=i
CCOC(=O)C(C)On1c(-c2ccc(Cl)cc2)nc2ccc([N+](=O)[O-])cc21 (configuration not stated),i,i,i,i,89,108,
CCc1ccc(S(=O)(=O)NCCc2csc(-c3ccccc3)n2)s1,i,i,i,i,69.1,80.8,
C#CCOc1c(Cl)cc(/C=C2/C(=O)ON=C2C)cc1OC,i,i,i,i,i,nt,
O=C(N/N=C/c1cc(Br)cc(Cl)c1O)c1ccc2c(c1)OCO2,i,i,11,i,55,66,
COc1ccc(O)c(/C=N/NC(=S)Nc2cccc(S(=O)(=O)N(C)C)c2)c1,i,i,i,i,51,83,
CCOc1cccc(CNCCO)c1OCc1ccc(Cl)cc1Cl,i,i,i,i,94.0,i,MPTP abs DR=4.46;MPTP cs DR=19.9
